Screens (PubChem)
Scp-1 inhibitor – Scp-1 (human) phosphatase inhibition; Q9GZU7; Recombinant Scp1, phosphopeptide, malachite green phosphate absorbance; inhibition, % at 20 µM; 0.88% of 340,000 active; AID 493091;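 active means inhibition above about 50% at 20 µM, limit read from the data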;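 further: plate controls were DMSO wells with enzyme for no effect and wells lacking enzyme for full effect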
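Assay system: SCP-1 catalytic fragment, aa 76-261 | Buffer or medium: Tris acetate buffer pH 5.5 with MgCl2 and Tween-20 | Compound: One concentration, 20 µM, with 1.0% DMSO | Also added: Phospho 17-mer peptide substrate | Signal: Absorbance at 630 nm | Incubation: 45 min enzyme reaction at room temperature | Measure: % inhibition of SCP-1 phosphate liberation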
LMPTP block – blocks human LMPTP phosphatase; P24666; recombinant LMPTP-A, OMFP fluorogenic substrate, fluorescence intensity; inhibition, % at 20 µM; 0.22% of 360,000 active; AID 651560;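 active means compounds that cut the enzyme signal by at least half of the control window in the single-dose screen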;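 further: plate controls were DMSO wells with enzyme plus substrate for no effect and substrate without enzyme for full effect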
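Material: LMPTP-A; amount: 0.625 nM enzyme; doses: single 20 µM dose; times: reaction 50 min, room temperature, dark; technique: fluorescence intensity of OMFP turnover product; benchmarks: no-enzyme and uninhibited controls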
DNMT1 inh – blocks human DNA methyltransferase DNMT1. P26358. DNMT1 molecular beacon, Hinp1I cleavage, fluorescence. inhibition (reported as % activation of signal), % at 10 µM. 0.83% of 360,000 active; in the data active means inhibition above about 50%
Target sequence (P26358 504-1616 limits assumed): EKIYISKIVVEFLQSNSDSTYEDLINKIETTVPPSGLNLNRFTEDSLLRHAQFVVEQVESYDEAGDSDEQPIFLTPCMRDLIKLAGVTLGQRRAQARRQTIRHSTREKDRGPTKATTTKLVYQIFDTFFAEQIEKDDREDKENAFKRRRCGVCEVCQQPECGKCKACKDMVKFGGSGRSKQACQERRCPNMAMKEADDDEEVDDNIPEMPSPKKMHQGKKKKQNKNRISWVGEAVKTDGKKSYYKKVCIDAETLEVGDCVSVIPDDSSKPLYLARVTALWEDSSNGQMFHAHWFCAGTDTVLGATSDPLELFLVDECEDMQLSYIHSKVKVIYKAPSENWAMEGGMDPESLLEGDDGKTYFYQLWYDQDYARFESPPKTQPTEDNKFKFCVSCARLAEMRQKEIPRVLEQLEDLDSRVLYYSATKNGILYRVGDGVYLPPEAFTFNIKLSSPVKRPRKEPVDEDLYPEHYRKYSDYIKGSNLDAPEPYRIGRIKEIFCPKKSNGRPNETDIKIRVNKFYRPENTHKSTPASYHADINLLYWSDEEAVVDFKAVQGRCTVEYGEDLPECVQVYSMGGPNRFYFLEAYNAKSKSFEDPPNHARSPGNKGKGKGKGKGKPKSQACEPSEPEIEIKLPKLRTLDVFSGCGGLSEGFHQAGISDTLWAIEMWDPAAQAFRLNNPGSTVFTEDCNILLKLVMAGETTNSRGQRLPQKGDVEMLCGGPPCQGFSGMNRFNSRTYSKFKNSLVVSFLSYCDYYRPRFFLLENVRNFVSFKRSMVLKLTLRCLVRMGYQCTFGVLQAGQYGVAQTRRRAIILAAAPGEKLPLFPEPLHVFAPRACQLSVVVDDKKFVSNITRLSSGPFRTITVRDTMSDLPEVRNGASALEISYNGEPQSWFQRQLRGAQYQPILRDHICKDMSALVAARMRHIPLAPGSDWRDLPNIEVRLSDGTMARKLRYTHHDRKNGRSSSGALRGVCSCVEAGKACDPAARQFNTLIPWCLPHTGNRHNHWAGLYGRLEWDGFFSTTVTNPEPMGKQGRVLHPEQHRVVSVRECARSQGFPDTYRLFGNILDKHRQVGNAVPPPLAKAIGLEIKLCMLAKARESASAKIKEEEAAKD
SUMO1-SIM PPI – alters human SUMO1 binding to SIM partners; SUMO1 binding to a labelled peptide, TR-FRET, 1 h; inhibition, % at 20 µM; 0.33% of 360,000 active; AID 602429; in the data active means inhibition above about 37%
STEP inh – STEP (human) phosphatase inhibition; 0.25% of 360,000 active; recombinant STEP, OMFP fluorogenic substrate, fluorescence; inhibition, % at 20 µM; P54829;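 active means inhibition at 20 µM, scaled per plate between control wells, above about 37%, limit read from the data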;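 further: 0% = DMSO with enzyme and substrate and 100% = substrate only without enzyme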
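Material: STEP (striatal-enriched tyrosine phosphatase) enzyme, cell-free; Compound dosing: 20 µM single dose in 1% DMSO; Technique: fluorescence read at 480 nm ex / 540 nm em; Times: reaction 20 min, ambient temperature; Medium: 50 mM Bis-Tris pH 6.0 with 2.5 mM DTT and 0.005% Tween 20; Also added: OMFP at 25 µM.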
Scp-1 conf – confirmation of human Scp-1 phosphatase inhibitors; shares compounds with Scp-1 inhibitor; AID 540281; inhibition, % at 20 µM; 61% of 2,500 active; recombinant SCP-1 catalytic domain, phosphate release, malachite green absorbance;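 further: plate controls were DMSO with enzyme for no effect and buffer wells lacking enzyme for full effect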
MG interference – counter-screen for Scp-1 inhibitors: colorimetric interference; shares compounds with Scp-1 inhibitor; Colorimetric interference counterscreen, malachite green absorbance 630 nm; apparent inhibition (interference), % at 20 µM; 2,500 tested, under 10 active; AID 540313;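 further: compounds added after enzyme reaction finished so only phosphate colour detection is probed; plate controls were DMSO wells with completed Scp-1 reaction for no effect and substrate wells lacking enzyme for full effect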
Scp-1 Tm shift – validation of human Scp-1 inhibitors by thermal shift binding; shares compounds with Scp-1 inhibitor; Recombinant SCP1, Sypro Orange thermal shift Tm; thermal shift relative to vanadate control, % at 40 µM; 25% of 1,500 active;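 active means substances whose mean melting-temperature shift, as a percentage of the reference inhibitor's shift, reaches about 5.3%, limit read from the data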;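 further: 0% = Tm of DMSO wells and 100% = Tm with sodium orthovanadate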
DNMT1 confirm – confirmation of human DNMT1 inhibitors | inhibition, % at 10 µM | 8% of 2,300 active | DNMT1 molecular beacon HinP1I cleavage, fluorescence | AID 602385 | shares compounds with DNMT1 inh;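 active means average inhibition of at least 30% in the single-concentration confirmation test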
DNMT1 interf – shows spectral interference in the DNMT1 beacon assay | DNMT1 molecular beacon spectral interference counterscreen, fluorescence 485/520 | activation (fluorescence interference), % at 10 µM | 1% of 2,300 active | shares compounds with DNMT1 inh | AID 602387;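 active means activation of at least 30% at 10 µM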;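 further: DNMT1 catalytic domain with a HinP1I cleavage step and a FAM/dabcyl DNA beacon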
STEP conf – STEP (human) phosphatase inhibition, single concentration confirmation; inhibition, % at 20 µM; 32% of 520 active; recombinant STEP, OMFP fluorogenic substrate, fluorescence; shares compounds with STEP inh; call rule not given here;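 further: 0% = enzyme with substrate plus DMSO and 100% = substrate without enzyme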
An asterisk follows results filed as active; · = no result shown. In the library only some 1.7% were active in any assay of this set; here they are far more common.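 How the source made its calls, unless noted: active means inhibition of at least 30% at 20 µM; inactive means the rest.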

SMILES	Scp-1 inhibitor	LMPTP block	DNMT1 inh	SUMO1-SIM PPI	STEP inh	Scp-1 conf	MG interference	Scp-1 Tm shift	STEP conf	others
CN(CCOC(=O)/C=C/c1ccco1)Cc1ccccc1	65.6*	0.3	78.0*	0.5	3.0	52.9*	-8.2	1.2	·	DNMT1 confirm=9.0;DNMT1 interf=-2.9
O=C(Nc1cccc(N2C(=O)C3CCCCC3C2=O)c1)c1ccccc1 (stereo unspecified)	-5.0	0.4	3.1	6.1	-3.2	·	·	·	·
COc1ccccc1/C=c1\sc2nc(-c3ccco3)nn2c1=O	68.7*	12.8	105.6*	25.6	4.2	72.4*	-9.0	7.8*	·	DNMT1 confirm=4.0;DNMT1 interf=2.1
CCc1ccc(OCC(=O)Nc2ccc(-c3nc4ccccc4o3)c(O)c2)cc1	100.1*	38.9	77.3*	2.0	66.5*	73.3*	-21.4	-0.6	19.0*	DNMT1 confirm=3.5;DNMT1 interf=3.0
COc1ccc(O)c(/C=N/NC(=O)CN2CCS(=O)(=O)CC2)c1	-8.3	-0.8	-0.5	-4.9	0.1	·	·	·	·
Cc1c(CC(=O)O)c(=O)oc2c(C)c(OCc3ccccc3Br)ccc12	91.5*	49.5	2.1	24.6	98.3*	62.0*	-13.6	-62.0	65.0*
COc1ccccc1N(CC(=O)NCc1ccco1)S(=O)(=O)c1ccc(C)cc1	87.1*	9.0	93.4*	22.3	61.0*	73.0*	-5.4	3.6	·	DNMT1 confirm=5.0;DNMT1 interf=-0.4
O=C(COc1ccc([N+](=O)[O-])cc1)Nc1nnc(-c2cccnc2)s1	75.5*	47.2	20.2	4.4	65.5*	76.4*	-4.6	6.9*	75.4*
C/C(=N\NC(=O)c1ccccc1O)c1ccc(NC(=O)Cc2ccccc2)cc1	101.1*	59.0*	0.5	37.1	84.1*	83.7*	-15.3	0.0	78.8*
Cc1c(C(=O)NN2CCOCC2)oc2c1ccc1ccccc12	-4.1	1.9	0.6	0.1	0.2	·	·	·	·
C=C(C)CNC(=O)CCc1nnc(C2(c3ccc(Cl)cc3)CCC2)o1	-1.3	-0.4	4.0	-1.7	-2.8	·	·	·	·
C#CCn1c(=O)cc(C)c2ccccc21	-6.2	-0.4	0.0	2.6	-1.5	·	·	·	·
CN(C)c1ccc(C(c2ccc(N(C)C)cc2)C(O)c2ccccc2)cc1 (stereo unspecified)	-10.4	-1.7	-6.4	-4.8	1.4	·	·	·	·
COc1ccc(NC(=O)CN(c2ccccc2)S(=O)(=O)N(C)C)cc1Cl	-12.7	0.7	-0.7	5.5	-3.5	·	·	·	·
CCc1nc2c(OCCc3cccc(OC)c3)cccn2c1N(C)C(=O)c1ccc(OC)cc1	·	0.9	-9.1	-0.1	4.4	·	·	·	·
Clc1ccc(Br)cc1-c1nc(-c2ccncc2)no1	102.5*	71.6*	16.6	2.2	64.7*	34.6*	-4.3	-3.5	28.1
Cc1ccc2nc(NC(=O)c3ccc(-c4nc5ccccc5s4)s3)sc2c1	97.5*	43.9	78.2*	44.3*	37.1	82.5*	-8.7	4.6	·	DNMT1 confirm=1.4;DNMT1 interf=-6.7
CC1CCCCC12NC(=O)N(CC(=O)N1CCN(Cc3ccc(C#N)cc3)CC1)C2=O (stereo unspecified)	-0.7	-1.1	1.8	-1.1	0.5	·	·	·	·
CNc1[nH]c(=O)[nH]c(=O)c1N=Nc1cc(Cl)ccc1Cl	108.4*	2.6	3.7	-6.4	48.1*	72.6*	-11.4	-6.1	15.8
COc1cc(C(=O)Nc2ccc3c(c2)C(=O)c2ccccc2C3=O)cc(OC)c1OC	87.5*	47.0	65.6*	2.2	74.5*	42.2*	-7.9	-0.5	18.9	DNMT1 confirm=0.0;DNMT1 interf=-0.8
CC1=NNC(=O)C1CCC(=O)N/N=C/c1c(Cl)cccc1Cl (stereo unspecified)	4.7	-0.1	-1.8	-1.3	0.7	-7.8	-6.2	·	·
Nc1nnc(CCOc2ccccc2Cl)s1	0.3	-1.4	1.8	-0.1	-3.4	·	·	·	·
Cc1cc(C(=O)N/N=C/c2ccc(-c3ccc([N+](=O)[O-])cc3Cl)o2)n[nH]1	56.4*	69.4*	-3.6	67.5*	93.6*	68.5*	-20.6	8.7*	34.0*
COc1ccc2oc(C(=O)N3CCCc4ccccc43)c(C)c2c1	-11.8	2.2	6.9	0.6	1.3	·	·	·	·
COc1ccc(C2(C)NC(=O)N(CC3CCCCC3)C2=O)cc1 (stereo unspecified)	-7.4	-0.3	-2.2	-1.0	-1.4	·	·	·	·
SMILES	Scp-1 inhibitor	LMPTP block	DNMT1 inh	SUMO1-SIM PPI	STEP inh	Scp-1 conf	MG interference	Scp-1 Tm shift	STEP conf	others
Cc1cc(=O)n2cn[nH]c2n1	-1.0	-1.8	0.2	2.2	4.1	·	·	·	·
Nc1nc(SCC(=O)NC2CCCCC2)n[nH]1	-4.0	-0.6	2.0	1.5	0.0	·	·	·	·
C=CCNC(=O)c1ccc(Cn2c(=S)[nH]c3cc4c(cc3c2=O)OCO4)cc1	85.7*	49.3	1.3	17.0	47.3*	57.6*	-18.3	-21.6	6.0
CN(CC(=O)Nc1cccc(F)c1)C(=O)c1cccc(-n2cccc2)c1	77.2*	8.1	90.6*	15.3	-0.1	61.1*	-13.1	6.7*	·	DNMT1 confirm=13.3;DNMT1 interf=0.1
CCOC(=O)C1=C(C)N=c2s/c(=C\c3ccc(OCC(=O)O)c(OC)c3)c(=O)n2C1c1ccc(OC)cc1 (stereo unspecified)	2.2	2.1	0.7	-15.4	3.4	·	·	·	·
CN(c1ccc(F)cc1)S(=O)(=O)c1ccc(Cl)c(C(=O)NCc2ccco2)c1	-10.7	0.0	1.8	4.8	-3.2	·	·	·	·
CCc1ccccc1NC(=O)COc1ccc2oc(-c3ccc(OC)cc3)cc(=O)c2c1	73.6*	7.3	67.7*	8.6	4.9	59.1*	-12.3	-13.0	·	DNMT1 confirm=4.9;DNMT1 interf=4.7
Cc1c(C)n(C(=O)CSc2nc3ccccc3[nH]2)c2ccccc12	98.4*	15.0	99.8*	1.0	83.7*	60.4*	-7.9	5.8*	52.2*	DNMT1 confirm=13.4;DNMT1 interf=-2.3
CC1=C(C(=O)OC(C)C)C(c2ccc(Cl)cc2)n2c(s/c(=C\c3ccc(OCC(=O)O)cc3)c2=O)=N1 (stereo unspecified)	56.5*	11.8	85.7*	97.0*	10.7	49.5*	-22.2	4.3	51.6*
